# According to ChEMBL document CHEMBL3102852, “Design, synthesis and cytotoxic activity of novel sulfonylurea derivatives of podophyllotoxin” (Bioorg Med Chem, 2014):
# System: not listed separately
# Experiment: Cytotoxicity against multidrug-resistant human KBVIN cells after 72 hrs by sulforhodamine B assay
# Assay type: functional, cell-based
# Details: not given
# Method in brief: (§1)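 Cells seeded at 3-5 × 10^3 per well in RPMI-1640 with 10% FBS containing various sample concentrations, incubated 72 h. Attached cells fixed with cold 50% trichloroacetic acid for 30 min, stained with 0.04% SRB for 30 min, bound dye solubilized in 10 mM Tris-base, absorbance read at 515 nm. Triplicate experiments; KBvin is a vincristine-selected MDR KB subline.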
row,Compound,IC50
1,CCS(=O)(=O)NC(=O)N[C@@H]1c2cc3c(cc2[C@@H](c2cc(OC)c(OC)c(OC)c2)[C@H]2C(=O)OC[C@@H]21)OCO3,> 20 µM
2,COc1cc([C@@H]2c3cc4c(cc3[C@@H](NC(=O)NS(=O)(=O)c3ccccc3)[C@H]3COC(=O)[C@H]23)OCO4)cc(OC)c1OC,1.76 µM
3,COc1cc([C@@H]2c3cc4c(cc3[C@@H](NC(=O)NS(=O)(=O)c3ccc(C)cc3)[C@H]3COC(=O)[C@H]23)OCO4)cc(OC)c1OC,> 20 µM
4,COc1cc([C@@H]2c3cc4c(cc3[C@@H](NC(=O)NS(=O)(=O)c3ccc(Cl)cc3)[C@H]3COC(=O)[C@H]23)OCO4)cc(OC)c1OC,2.01 µM
5,COc1cc([C@@H]2c3cc4c(cc3[C@@H](NC(=O)NS(C)(=O)=O)[C@H]3COC[C@H]23)OCO4)cc(OC)c1OC,> 20 µM
6,COc1cc([C@@H]2c3cc4c(cc3[C@@H](NC(=O)NS(=O)(=O)c3ccc(C(C)C)cc3)[C@H]3COC[C@H]23)OCO4)cc(OC)c1OC,13.2 µM
7,COc1ccc(S(=O)(=O)NC(=O)N[C@@H]2c3cc4c(cc3[C@@H](c3cc(OC)c(OC)c(OC)c3)[C@H]3COC[C@@H]32)OCO4)c(OC)c1,> 20 µM
8,COc1cc([C@@H]2c3cc4c(cc3[C@@H](NC(=O)NS(C)(=O)=O)[C@H]3COC(=O)[C@H]23)OCO4)cc(OC)c1O,> 20 µM
9,CCS(=O)(=O)NC(=O)N[C@@H]1c2cc3c(cc2[C@@H](c2cc(OC)c(O)c(OC)c2)[C@H]2C(=O)OC[C@@H]21)OCO3,> 20 µM
10,CCCCS(=O)(=O)NC(=O)N[C@@H]1c2cc3c(cc2[C@@H](c2cc(OC)c(O)c(OC)c2)[C@H]2C(=O)OC[C@@H]21)OCO3,14 µM
11,COc1cc([C@@H]2c3cc4c(cc3[C@@H](O[C@@H]3O[C@@H]5CO[C@@H](C)O[C@H]5[C@H](O)[C@H]3O)[C@H]3COC(=O)[C@H]23)OCO4)cc(OC)c1O [ETOPOSIDE],> 20 µM

# System: KB
# Experiment: Cytotoxicity against human KB cells after 72 hrs by sulforhodamine B assay
# Assay type: functional, cell-based
# Details: not given
# Method in brief: as §1
row,Compound,IC50
1,CCS(=O)(=O)NC(=O)N[C@@H]1c2cc3c(cc2[C@@H](c2cc(OC)c(OC)c(OC)c2)[C@H]2C(=O)OC[C@@H]21)OCO3,> 20 µM
2,COc1cc([C@@H]2c3cc4c(cc3[C@@H](NC(=O)NS(=O)(=O)c3ccccc3)[C@H]3COC(=O)[C@H]23)OCO4)cc(OC)c1OC,1.41 µM
3,COc1cc([C@@H]2c3cc4c(cc3[C@@H](NC(=O)NS(=O)(=O)c3ccc(C)cc3)[C@H]3COC(=O)[C@H]23)OCO4)cc(OC)c1OC,> 20 µM
4,COc1cc([C@@H]2c3cc4c(cc3[C@@H](NC(=O)NS(=O)(=O)c3ccc(Cl)cc3)[C@H]3COC(=O)[C@H]23)OCO4)cc(OC)c1OC,1.72 µM
5,COc1cc([C@@H]2c3cc4c(cc3[C@@H](NC(=O)NS(C)(=O)=O)[C@H]3COC[C@H]23)OCO4)cc(OC)c1OC,> 20 µM
6,COc1cc([C@@H]2c3cc4c(cc3[C@@H](NC(=O)NS(=O)(=O)c3ccc(C(C)C)cc3)[C@H]3COC[C@H]23)OCO4)cc(OC)c1OC,11 µM
7,COc1ccc(S(=O)(=O)NC(=O)N[C@@H]2c3cc4c(cc3[C@@H](c3cc(OC)c(OC)c(OC)c3)[C@H]3COC[C@@H]32)OCO4)c(OC)c1,12 µM
8,COc1cc([C@@H]2c3cc4c(cc3[C@@H](NC(=O)NS(C)(=O)=O)[C@H]3COC(=O)[C@H]23)OCO4)cc(OC)c1O,> 20 µM
9,CCS(=O)(=O)NC(=O)N[C@@H]1c2cc3c(cc2[C@@H](c2cc(OC)c(O)c(OC)c2)[C@H]2C(=O)OC[C@@H]21)OCO3,> 20 µM
10,CCCCS(=O)(=O)NC(=O)N[C@@H]1c2cc3c(cc2[C@@H](c2cc(OC)c(O)c(OC)c2)[C@H]2C(=O)OC[C@@H]21)OCO3,10.9 µM

# System: A549
# Experiment: Cytotoxicity against human A549 cells after 72 hrs by sulforhodamine B assay
# Assay type: functional, cell-based
# Details: A549, 72 h
# Method in brief: as §1
row,Compound,IC50
1,CCS(=O)(=O)NC(=O)N[C@@H]1c2cc3c(cc2[C@@H](c2cc(OC)c(OC)c(OC)c2)[C@H]2C(=O)OC[C@@H]21)OCO3,> 20 µM
2,COc1cc([C@@H]2c3cc4c(cc3[C@@H](NC(=O)NS(=O)(=O)c3ccccc3)[C@H]3COC(=O)[C@H]23)OCO4)cc(OC)c1OC,1.6 µM
3,COc1cc([C@@H]2c3cc4c(cc3[C@@H](NC(=O)NS(=O)(=O)c3ccc(C)cc3)[C@H]3COC(=O)[C@H]23)OCO4)cc(OC)c1OC,> 20 µM
4,COc1cc([C@@H]2c3cc4c(cc3[C@@H](NC(=O)NS(=O)(=O)c3ccc(Cl)cc3)[C@H]3COC(=O)[C@H]23)OCO4)cc(OC)c1OC,1.89 µM
5,COc1cc([C@@H]2c3cc4c(cc3[C@@H](NC(=O)NS(C)(=O)=O)[C@H]3COC[C@H]23)OCO4)cc(OC)c1OC,> 20 µM
6,COc1cc([C@@H]2c3cc4c(cc3[C@@H](NC(=O)NS(=O)(=O)c3ccc(C(C)C)cc3)[C@H]3COC[C@H]23)OCO4)cc(OC)c1OC,11.8 µM
7,COc1ccc(S(=O)(=O)NC(=O)N[C@@H]2c3cc4c(cc3[C@@H](c3cc(OC)c(OC)c(OC)c3)[C@H]3COC[C@@H]32)OCO4)c(OC)c1,14.9 µM
8,COc1cc([C@@H]2c3cc4c(cc3[C@@H](NC(=O)NS(C)(=O)=O)[C@H]3COC(=O)[C@H]23)OCO4)cc(OC)c1O,> 20 µM
9,CCS(=O)(=O)NC(=O)N[C@@H]1c2cc3c(cc2[C@@H](c2cc(OC)c(O)c(OC)c2)[C@H]2C(=O)OC[C@@H]21)OCO3,> 20 µM
10,CCCCS(=O)(=O)NC(=O)N[C@@H]1c2cc3c(cc2[C@@H](c2cc(OC)c(O)c(OC)c2)[C@H]2C(=O)OC[C@@H]21)OCO3,7.96 µM

# System: DU-145
# Experiment: Cytotoxicity against human DU145 cells after 72 hrs by sulforhodamine B assay
# Assay type: functional, cell-based
# Details: DU-145, 72 h
# Method in brief: as §1
row,Compound,IC50
1,CCS(=O)(=O)NC(=O)N[C@@H]1c2cc3c(cc2[C@@H](c2cc(OC)c(OC)c(OC)c2)[C@H]2C(=O)OC[C@@H]21)OCO3,> 20 µM
2,COc1cc([C@@H]2c3cc4c(cc3[C@@H](NC(=O)NS(=O)(=O)c3ccccc3)[C@H]3COC(=O)[C@H]23)OCO4)cc(OC)c1OC,1.44 µM
3,COc1cc([C@@H]2c3cc4c(cc3[C@@H](NC(=O)NS(=O)(=O)c3ccc(C)cc3)[C@H]3COC(=O)[C@H]23)OCO4)cc(OC)c1OC,> 20 µM
4,COc1cc([C@@H]2c3cc4c(cc3[C@@H](NC(=O)NS(=O)(=O)c3ccc(Cl)cc3)[C@H]3COC(=O)[C@H]23)OCO4)cc(OC)c1OC,1.75 µM
5,COc1cc([C@@H]2c3cc4c(cc3[C@@H](NC(=O)NS(C)(=O)=O)[C@H]3COC[C@H]23)OCO4)cc(OC)c1OC,> 20 µM
6,COc1cc([C@@H]2c3cc4c(cc3[C@@H](NC(=O)NS(=O)(=O)c3ccc(C(C)C)cc3)[C@H]3COC[C@H]23)OCO4)cc(OC)c1OC,11.9 µM
7,COc1ccc(S(=O)(=O)NC(=O)N[C@@H]2c3cc4c(cc3[C@@H](c3cc(OC)c(OC)c(OC)c3)[C@H]3COC[C@@H]32)OCO4)c(OC)c1,14.3 µM
8,COc1cc([C@@H]2c3cc4c(cc3[C@@H](NC(=O)NS(C)(=O)=O)[C@H]3COC(=O)[C@H]23)OCO4)cc(OC)c1O,> 20 µM
9,CCS(=O)(=O)NC(=O)N[C@@H]1c2cc3c(cc2[C@@H](c2cc(OC)c(O)c(OC)c2)[C@H]2C(=O)OC[C@@H]21)OCO3,> 20 µM
10,CCCCS(=O)(=O)NC(=O)N[C@@H]1c2cc3c(cc2[C@@H](c2cc(OC)c(O)c(OC)c2)[C@H]2C(=O)OC[C@@H]21)OCO3,11.9 µM
